Experimental data pooled from the literature.
Each line is one published result; the experiments were not run side by side.
Effect on: metabolic stability
Host: mouse
Matrix: liver microsomes

SMILES	tested at	pH	half-life
O=C(O)Cc1ccccc1Nc1c(Cl)cccc1Cl	–	–	44.4 min
O=c1c2ccc(Oc3cccc(OC(F)(F)F)c3)cc2[nH]c2cc(Cl)cc(F)c12	1 µM	pH 7.4	57 min
Cc1cc(-c2ccnc3[nH]cc(F)c23)cc(F)c1[C@@]1(O)[C@H](C)CN(C(=O)CN)C[C@@H]1C	–	–	84.1 min
CC(C)c1cc(C(=O)NCCN)c2cnn(C(C)C)c2n1	–	–	> 145 min
O=c1c2c([nH]c3c(Oc4ccc(OC(F)(F)F)cc4)cccc13)CCCC2	1 µM	pH 7.4	> 60 min
CCN(CC)CCNC(=O)c1c(C)[nH]c(/C=C2\C(=O)Nc3ccc(F)cc32)c1C	–	–	17 min
NS(=O)(=O)c1nnc(NC(=O)CCC2CCC(F)(F)CC2)s1	–	–	> 120 min
Cc1cc(-c2ccnc3[nH]cc(F)c23)cc(F)c1[C@@]1(O)[C@H](C)CN(C(C)C)C[C@@H]1C	–	–	1.5 min
CC(C)C(=O)OCc1cc2[nH]c(=S)n(Cc3cccnc3)c(=O)c2cc1Cl	1 µM	pH 7.4	< 5 min
NS(=O)(=O)c1nnc(NC(=O)C2CCCC3(CCCCC3)C2)s1 (stereo not shown)	–	–	58.8 min
NC(=NCCC[C@@H](C(=O)NCc1ccccc1)n1cc(-c2ccc(-c3ccccc3)cc2)nn1)c1ccc([N+](=O)[O-])o1	–	–	120 min
O=c1c2cccc(Oc3ccc(OC(F)(F)F)cc3)c2[nH]c2cc(Cl)cc(F)c12	1 µM	pH 7.4	> 60 min
C=CCn1c(=O)c2cnc(Nc3ccc(N4CCN(C)CC4)cc3)nc2n1-c1ccc2c(n1)[C@@](O)(CC)CC2	–	–	77 min
OCc1ccc(-c2nn(Cc3ccccc3)c3ccccc23)o1	–	–	3 min
COc1ccc(Cn2cc(CO[C@@H]3O[C@H]4[C@H](OC[C@H]4O)[C@H]3O)nn2)cc1	–	–	120 min
CC(C)(C)OC(=O)N1CCC(Oc2ccc3c(=O)c4c(F)cc(Cl)cc4[nH]c3c2)C1 (stereo not shown)	1 µM	pH 7.4	> 60 min

SMILES	tested at	pH	half-life
Cc1cc(-c2ccnc3[nH]cc(F)c23)cc(F)c1[C@@]1(O)[C@H](C)CN(C2CCS(=O)(=O)CC2)C[C@@H]1C	–	–	45.9 min
NC1=NN(c2ccc(Oc3ccccc3)c(S(=O)(=O)O)c2)C(=O)C1	1 µM	–	51.2 min
Nc1nnc(-c2ccccc2O)cc1N1CCN(Cc2ccc(N3CCN(CCOc4cccc5c4C(=O)N(C4CCC(=O)NC4=O)C5=O)CC3)c(F)c2)CC1 (stereo not shown)	1 mM	–	46 min
O=c1c2cc(Cl)ncc2[nH]c(=S)n1Cc1cccnc1	1 µM	pH 7.4	89.7 min
CCCCCCCCCCCCCCCC(=O)NCCOC(=O)C[C@@H](CN)CC(C)C	1 µM	pH 7.4	95 min
Cc1cc(-c2ccnc3[nH]cc(F)c23)cc(F)c1[C@@]1(O)[C@H](C)CN(C2COC2)C[C@@H]1C	–	–	1.7 min
Cc1[nH]c(C)c(S(=O)(=O)Nc2ccc(C(F)(F)F)c(Cl)c2)c1C(=O)N(C)C	–	–	3.9 min
CCCCCCOc1ccc2c(=O)c3c([nH]c2c1)CCCC3	1 µM	pH 7.4	11.8 min
CCN(CC)CCNC(=O)c1c(C)[nH]c(/C=C2\C(=O)Nc3ccc(F)cc32)c1C	1 µM	pH 7.4	14 min
CCN(CC)CCCOc1ccc2c(=O)c3c([nH]c2c1)CCCC3	1 µM	pH 7.4	> 60 min
COCC(=O)OCc1cc2[nH]c(=S)n(Cc3cccnc3)c(=O)c2cc1Cl	1 µM	pH 7.4	< 5 min
CN1CCC(Oc2ccc3c(=O)c4c(F)cc(Cl)cc4[nH]c3c2)CC1	1 µM	pH 7.4	> 60 min
CN(C)CC(=O)OCc1cc2[nH]c(=S)n(Cc3cccnc3)c(=O)c2cc1Cl	1 µM	pH 7.4	< 5 min
O=c1c2c([nH]c3cc(Oc4ccc(OC(F)(F)F)cc4)c(F)cc13)CCCC2	1 µM	pH 7.4	13.2 min
C[C@@H]1CNC[C@H](C)[C@@]1(O)c1ccc(-c2ccnc3[nH]cc(F)c23)cc1Cl	–	–	9.1 min
